# Only some compounds are listed: those with a hit (about 1.9% of all), similar ones and a draw of the others.
# APJ agonist – agonists of human apelin receptor APJ, primary screen, CHO-K1 cells, PathHunter beta-arrestin, luminescence | P35414 | 0% DMSO wells, 100% apelin | activation, % at 20 µM | hit rate 0.11% among 330,000 | AID 2520, 2010;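 active = activation more than six SD over the plate average, tested at 20 µM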;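 also: 0% = DMSO alone and 100% = apelin-13 at 10 nM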
# Target sequence (P35414 whole entry, looked up): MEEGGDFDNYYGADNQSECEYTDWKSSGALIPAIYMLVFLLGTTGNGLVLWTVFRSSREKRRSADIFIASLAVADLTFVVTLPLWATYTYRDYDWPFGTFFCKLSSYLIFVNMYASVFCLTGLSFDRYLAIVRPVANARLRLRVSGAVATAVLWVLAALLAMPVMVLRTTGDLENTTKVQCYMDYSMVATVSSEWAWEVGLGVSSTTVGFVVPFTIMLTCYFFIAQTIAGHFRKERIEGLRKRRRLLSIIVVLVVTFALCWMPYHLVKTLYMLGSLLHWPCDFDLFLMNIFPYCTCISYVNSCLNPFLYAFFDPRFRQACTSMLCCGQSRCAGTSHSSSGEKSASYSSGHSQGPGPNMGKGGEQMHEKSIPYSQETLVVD
#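 Assay system: engineered CHO-K1 APJ arrestin reporter cells; Amount: 1000 CHO-K1 reporter cells seeded per well; Dosing: one dose, 20 µM compound, 1% DMSO; Times: compound stimulation 90 min at 25 °C, detection 60 min; Measured by: luminescent beta-gal fragment complementation, chemiluminescent substrate; Read-out: APJ–arrestin association signal; Controls: DMSO vs Apelin-13 10 nM.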
# H9c2 TAG inh – inhibitors of triacylglycerol accumulation, primary screen, cell-based, uHTS, fluorescence, H9c2. H9c2 cells, Nile Red lipid (TAG) fluorescence; cells loaded with 200 µM oleic acid. inhibition, % at 12.5 µM. hit rate 0.66% among 230,000;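 active = pattern-corrected inhibition of lipid staining of at least 50% with the nuclear-stain viability signal not falling by more than 50%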;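 also: 0% = DMSO wells and 100% = triacsin C control wells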
# CXCR6 block – CXCR6 receptor inhibitors, primary screen, cell-based, beta-arrestin, luminescence, CHO-K1 PathHunter, 1536-well; hit rate 0.36% among 360,000; inhibition, % at 20 µM; in the data active = inhibition above about 34%, passing the limit was not always enough;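 also: antagonist mode with CXCL16 agonist at 10 nM final; 0% = 10 nM CXCL16 with DMSO and 100% = unstimulated wells without agonist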
# EBI2 antag – EBI2 receptor antagonists, beta-arrestin recruitment, primary screen, cell-based, luminescence, 7a,25-OHC stimulation, uHTS; inhibition, % at 5 µM; G-protein coupled receptor 183 (Homo sapiens), P32249; hit rate 0.81% among 360,000; 7a,25-OHC stimulated; in the data active = inhibition above about 38%;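 also: enzyme fragment complementation signal reports receptor beta-arrestin coupling in cells; 0% = agonist plus DMSO wells and 100% = wells without agonist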
# APJ antag – antagonists of human apelin receptor APJ, primary screen, CHO-K1 cells, beta-arrestin complementation, luminescence. inhibition, % at 20 µM. hit rate 0.32% among 330,000. AID 2521, 2010;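 active = inhibition above about 40% at 20 µM, limit read from the data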;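 also: cells challenged with 10 nM apelin-13 agonist together with compound; plate controls were apelin-13 plus DMSO wells for no effect and DMSO wells lacking apelin-13 for full effect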
# CCR6 antag – CCR6 receptor antagonists, primary screen, cell-based, CHO-K1, luminescence, beta-arrestin, uHTS; C-C chemokine receptor type 6 (Homo sapiens), P51684; inhibition, % at 20 µM; CHO-K1 CCR6 PathHunter beta-arrestin, CCL20-stimulated; hit rate 0.49% among 340,000;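 active = compounds whose inhibition of the agonist-driven luminescence signal at 20 µM reaches about 50%, limit read from the data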;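 also: cells stimulated with CCL20 at 14 nM final; plate controls were DMSO with CCL20 for no effect and DMSO without agonist for full effect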
# Starred values were filed as active, the others as inactive; . = no result shown.
SMILES,APJ agonist,H9c2 TAG inh,CXCR6 block,EBI2 antag,APJ antag,CCR6 antag
CC(C)c1ccc(O)c(NC(=S)NC(=O)c2ccc3c(c2)OCO3)c1,-10,-11,45*,8,13,.
COc1ccc2nc3n(c(=O)c2c1)-c1cc(Cl)ccc1C(=O)NC3Cc1ccccc1 (centres undefined),-5,.,.,.,0,.
O=C1S/C(=C\c2ccc(N3CCOCC3)o2)C(=O)N1Cc1ccc(F)cc1,-5,.,13,47*,23,30
CC1=NNC(=O)/C1=C\c1cn(-c2ccccc2)nc1-c1ccccc1,.,3,34,63*,.,24
N#Cc1ccc(S(=O)(=O)N2CCC(C(=O)N3CCN(Cc4ccc5c(c4)OCO5)CC3)CC2)cc1,-2,-19,1,12,6,8
Nc1ccc2nc(NC(=O)C3CCCCC3)sc2c1,0,10,0,8,-20,-1
C=CCNc1nc2c(c(=O)[nH]c(=O)n2C)n1CCCc1ccccc1,-1,-17,-2,6,8,-2
COc1ccc2[nH]c3c(c2c1)CCN1C(=O)N([C@@H](C)C(=O)NC2CCCCC2C)C(=O)[C@]31C (some centres undefined),-3,.,-2,11,-65,-1
O=C(CSc1nc2nn(-c3ccccc3)c(=O)c-2c2n1CCCCC2)Nc1ccc(OC(F)F)cc1,-8,5,17,15,26,26
CC(C)(C)c1nnc(N/N=C/c2ccccc2O)n(N)c1=O,0,.,-23,81*,-13,14
CC(=NNC(=S)N1CCCCCC1)c1cccc2cccnc12,.,45,36,-9,.,91*
Oc1c(Cl)cc(CN2CCCCC2)c2cccnc12,-8,.,49*,5,25,.
CCCCCCCCCCCCCCCC[N+](C)(C)Cc1ccc(F)cc1,.,109*,8,1,.,49
CCOC(=O)C1=NN(C(=O)c2ccccc2)C(O)(c2ccc(C)cc2)C1 (centres undefined),-3,-7,8,-3,-3,12
CN1C(=O)C(N=Nc2ccc([N+](=O)[O-])cc2)SC1=S (centres undefined),.,-25,45*,-7,.,86*
O=C(Nc1ccc(N2CCOCC2)cc1)c1csc([C@H]2C[C@H](O)[C@@H](CO)O2)n1,.,5,-6,-11,.,.
C=CCCC(=O)N1C[C@H]2CON(C)[C@H]2C[C@H]1c1cccc(Oc2ccccc2)c1,.,-8,0,1,.,.
CCOc1cc(CNCCO)cc(Br)c1OCc1ccccc1Cl,0,.,-10,2,-17,12
COc1cc(-c2nc(-c3ccccc3)c(-c3cc([N+](=O)[O-])ccc3C)[nH]2)cc(OC)c1OC,-5,.,49*,38*,29,14
COc1ccc(Cc2c(C(C)(C)C)nc3c(C)cc(Br)cn23)c(C)c1,.,.,8,-8,.,.
CNc1c2cccc(C)c2nc2c(C(=O)NCCN(C)C)cccc12,.,131,0,-2,.,9
CC(=O)OC(C)C1C2=C(C(=O)CC1(C)O)C(=O)c1c(ccc(-c3ccc4c(c3O)C(=O)C3=C(C4=O)C(C(C)OC(C)=O)C(C)(O)CC3=O)c1O)C2=O (centres undefined),.,23,29,-9,.,52*
Cc1cc(/C=N/n2c(COc3ccccc3C)nc3ccccc3c2=O)c(O)c([N+](=O)[O-])c1,-5,36,18,21,26,59*
Cc1noc(C)c1NC(=O)Nc1ccc2c(c1)C(=O)N([C@H](C)CO)C[C@H](C)[C@H](CN(C)C)O2,-3,9,-1,-3,6,3
Cc1ccc(NC(=O)C2CCN(S(=O)(=O)c3ccc4c(c3)NC(=O)C(C)S4)CC2)cc1Cl (centres undefined),8,.,-12,24,-33,22
SMILES,APJ agonist,H9c2 TAG inh,CXCR6 block,EBI2 antag,APJ antag,CCR6 antag
O=C(CCl)N=c1sccn1Cc1cccc2ccccc12,.,62*,4,1,.,17
COc1cccc(/C=N/NC(=O)c2cnccn2)c1O,-1,54*,2,8,-1,2
O=C(NC1CCCC1)c1cccc(S(=O)(=O)N2CCCC2)c1,-1,15,-9,-3,21,6
O=C(Nc1nnc(CSCc2ccc(F)cc2)s1)c1ccc([N+](=O)[O-])cc1,-2,.,4,7,-1,22
N#C/C(=C\c1ccc(-c2ccccc2[N+](=O)[O-])o1)C(=O)Nc1nc(-c2cccs2)cs1,-6,.,36,3,23,51*
CC1=NOC(=O)/C1=C\c1ccc(-c2ccc(Cl)c(C(=O)O)c2)o1,0,-11,-2,-14,-5,0
O=C1C=CC(=O)N1Cc1ccccc1,2,-2,90*,3,-28,107*
C=CCn1c(SCc2c(C)noc2C)nc2ccccc2c1=O,-7,.,1,5,-20,8
Cc1ccccc1NC(=O)c1nc(S(C)(=O)=O)ncc1Cl,-5,68*,35,24,4,28
COc1ccccc1N=Nc1nc(-c2ccccc2)c(-c2ccccc2)[nH]1,.,.,34,38,.,67*
Cc1ccc(-c2cc(C(=O)N/N=C/c3c(C)nn(-c4ccccc4)c3C)[nH]n2)cc1,.,69*,-6,2,.,.
COc1cc(C2(C)SCCCS2)cc(OC)c1OC,.,.,7,21,.,.
O=C1C=C(c2ccc(-c3ccccc3)cc2)C[C@@H](c2ccc(F)cc2)C1,-3,-4,4,24,2,11
CC(C)C[C@H](N)c1nnc(S(=O)(=O)Cc2ccc(F)cc2)o1,-1,12,42*,-9,14,35
COc1ccc(NS(=O)(=O)c2cc([N+](=O)[O-])ccc2N/N=C/c2c(C)[nH]c3ccccc23)cc1,.,-47,35,30,.,58*
CC(C)(C)S(=O)N1Cc2cc(=O)n(Cc3ccccc3)c(CCO)c2[C@H]1CCO (some centres undefined),.,-1,-3,-8,.,-4
COc1ccc(CN(C)CC(O)COc2ccc(C(=O)c3ccccc3)cc2)c(OC)c1OC (centres undefined),2,.,2,-2,3,15
COCCNC(=O)C1(C)CCN(Cc2ccc3ccccc3c2Br)C1 (centres undefined),.,-11,7,8,.,.
CC(C)(C)c1ccc(C(=O)NCCC(=O)Nc2cc(Cl)ccc2N2CCOCC2)cc1,-2,57*,13,22,-19,8
N#Cc1c(N2CCN(C(=O)c3ccccc3)CC2)nc(-c2ccccc2)c2c1CCCC2,0,-14,10,10,7,50*
O=C(C(Br)=Cc1ccccc1)c1ccccc1,.,63,48*,69*,.,69*
CN1CCN(c2ccc([N+](=O)[O-])c(-n3nc(-c4ccccc4)c4ccccc4c3=O)c2)CC1,-4,17,18,-3,15,52*
